Assay results: paper PMC5045800 (Journal of chromatography. B, Analytical technologies in …, 2016)

Assays:
[1] = Stability of oncrasins in rat plasma; type: in vitro ADME; settings: for Stability after 2 h at room temperature: bench-top, 2 h (data not shown); for Three freeze-thaw cycles stability, percent of nominal concentration: freeze −80°C / thaw RT; for Three freeze-thaw cycles stability, percent of nominal concentration / Long term -80°C (14 days) stability, percent of nominal concentration / Short-term (1h) stability, percent of nominal concentration: n=3, mean ± SD; for Short-term (1h) stability, percent of nominal concentration: room temperature bench-top 1 h
In short: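 Blank rat plasma was spiked at low and high QC levels, three replicates per level, then measured by LC-MS/MS against freshly prepared samples at the same concentrations. Results are percent of nominal. Short-term bench-top: room temperature for 1, 2 and 3 h. Freeze-thaw: three cycles of −80°C freezing and room-temperature thawing. Long-term: 14 days of storage.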

[2] = Pharmacokinetic study in rats after intravenous oncrasin-266 formulation; type: in vivo, Sprague-Dawley rats; settings: mean ± SD, n=5; for AUC / Cmax: rat plasma; for Cl / Vd / t1/2: rat
In short: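 Male adult Sprague-Dawley rats received the prodrug formulation IV through a jugular vein cannula at 10, 25 or 50 mg/kg (n=5 per dose). Blood (200 μL) was drawn predose and at 0.0167 to 48 h into heparinized tubes. Plasma was spun at 20,800 x g for 3 min and kept at −80°C. Urine was collected over 0–24 h. Analytes were quantified by validated LC-MS/MS. Each rat's profile was analysed noncompartmentally.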

[3] = Stability of processed sample; type: in vitro ADME, rat; settings: plasma extracts; for Deviation from nominal concentration after 24 h in the auto-sampler: 24 h at 15°C (data not shown); for Auto-sampler at 15°C (1h) stability, percent of nominal concentration: n=3, mean ± SD
In short: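 Spiked rat plasma (50 μL) was mixed with 100 μL acetonitrile internal-standard working solution (125 ng/mL) and centrifuged at 20,800 x g for 5 min at 4°C. The supernatant extracts were held in the auto-sampler at 15°C for 1 h and 24 h. They were then compared with freshly obtained extracts at low and high QC levels in triplicate, by LC-MS/MS.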

[4] = analyte after I.V. oncrasin-266 formulation 10 mg/kg
[5] = analyte after I.V. oncrasin-266 formulation 25 mg/kg
[6] = analyte after I.V. oncrasin-266 formulation 50 mg/kg

Structure (SMILES)	Stability after 2 h at room temperature [1]	AUC [2, 4]	Cmax [2, 4]	AUC [2, 5]	Cmax [2, 5]	AUC [2, 6]	Cmax [2, 6]	Cl [2, 4]	Vd [2, 4]	t1/2 [2, 4]	Cl [2, 5]	Vd [2, 5]	t1/2 [2, 5]	Cl [2, 6]	Vd [2, 6]	t1/2 [2, 6]	Deviation from nominal concentration after 24 h in the auto-sampler [3]	other results
O=Cc1cn(Cc2cccc(Cl)c2)c2ccccc12 [NSC-741908]	remained stable	500 ± 420 ng·h/mL	1560 ± 1550 ng/mL	110 ± 30 ng·h/mL	330 ± 120 ng/mL	680 ± 420 ng·h/mL	2140 ± 1730 ng/mL	75.73 ± 86.14 L/kg	47.04 ± 33.52 L/kg	1.19 ± 0.93 h	254.62 ± 108.12 L/kg	443.15 ± 71.91 L/kg	1.31 ± 0.39 h	103.60 ± 67.32 L/kg	137.64 ± 33.49 L/kg	1.16 ± 0.52 h	≤ 15%	Three freeze-thaw cycles stability, percent of nominal concentration ([1]; nominal 1 ng/mL): 110.20 ± 6.79%; Three freeze-thaw cycles stability, percent of nominal concentration ([1]; nominal 100 ng/mL): 95.15 ± 4.53%; Long term -80°C (14 days) stability, percent of nominal concentration ([1]; nominal 1 ng/mL): 112.67 ± 2.45%; Long term -80°C (14 days) stability, percent of nominal concentration ([1]; nominal 100 ng/mL): 93.46 ± 5.62%; Short-term (1h) stability, percent of nominal concentration ([1]; nominal 1 ng/mL): 101.00 ± 12.58%; Short-term (1h) stability, percent of nominal concentration ([1]; nominal 100 ng/mL): 99.21 ± 5.62%; Auto-sampler at 15°C (1h) stability, percent of nominal concentration ([3]; nominal 1 ng/mL): 113.44 ± 6.90%; Auto-sampler at 15°C (1h) stability, percent of nominal concentration ([3]; nominal 100 ng/mL): 100.25 ± 2.67%
OCc1cn(Cc2cccc(Cl)c2)c2ccccc12 [Oncrasin-72]	remained stable	2220 ± 330 ng·h/mL	15550 ± 5330 ng/mL	7150 ± 1960 ng·h/mL	52440 ± 16750 ng/mL	23700 ± 7950 ng·h/mL	54790 ± 30600 ng/mL	4.56 ± 0.7 L/kg	45.06 ± 16.70 L/kg	7.01 ± 2.81 h	3.62 ± 0.77 L/kg	42.55 ± 24.3 L/kg	7.74 ± 3.95 h	2.30 ± 0.74 L/kg	27.78 ± 10.36 L/kg	8.28 ± 1.34 h	≤ 15%	Three freeze-thaw cycles stability, percent of nominal concentration ([1]; nominal 2 ng/mL): 97.53 ± 5.94%; Three freeze-thaw cycles stability, percent of nominal concentration ([1]; nominal 200 ng/mL): 101.23 ± 10.03%; Long term -80°C (14 days) stability, percent of nominal concentration ([1]; nominal 2 ng/mL): 95.02 ± 8.54%; Long term -80°C (14 days) stability, percent of nominal concentration ([1]; nominal 200 ng/mL): 89.14 ± 0.49%; Short-term (1h) stability, percent of nominal concentration ([1]; nominal 2 ng/mL): 94.87 ± 5.31%; Short-term (1h) stability, percent of nominal concentration ([1]; nominal 200 ng/mL): 110.55 ± 3.0%; Auto-sampler at 15°C (1h) stability, percent of nominal concentration ([3]; nominal 2 ng/mL): 94.90 ± 2.54%; Auto-sampler at 15°C (1h) stability, percent of nominal concentration ([3]; nominal 200 ng/mL): 98.05 ± 6.15%
